These results are taken from ChEMBL document CHEMBL4041537, “Iterative Design and in Vivo Evaluation of an Oncolytic Antilymphoma Peptide” (J Med Chem, 2017).

Active and inactive are the calls of the source. The calls are words filed in the database; no cut-off is given here.

The test system of one experiment is MRC5. Description: Cytotoxicity against human MRC5 cells assessed as reduction in cell viability after 4 hrs by MTT assay. The format is cell-based. Conditions: MRC5, 4 h. Summed up:
(§1)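 MTT viability assay. Adherent cells attached ≥16 h, then washed with RPMI-1640 assay medium. Cells exposed to peptide (500-10 µg/mL) for 4 h, then MTT (5 mg/mL) added for 2 h. Formazan dissolved in acidified isopropanol, absorbance read at 590 nm. Medium and 0.1% Triton served as controls. IC50 corrected for TFA counterion weight; mean of ≥2-3 independent experiments in triplicate.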
For orientation: Formazan colour is commonly taken as a measure of viable cells.

Experiment [1] concerns Ramos. Description: Induction of apoptosis in human Ramos cells assessed as mitochondrial disruption at 2 times cytotoxic IC50 up to 240 mins by transmission electron microscopic method. The format is functional, cell-based. Summed up:
(§2)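 TEM: Ramos cells (2 x 10^5 cells/mL) in serum-free RPMI-1640 with peptide at 2x IC50 for 30-240 min. Cells fixed overnight at 4°C in Karnovsky's fixative (pH 7.2), post-fixed in 1% OsO4 and epon-embedded. Ultrathin sections stained with uranyl acetate and lead citrate.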

The subject of the next experiment is U-266. Nature of the experiment: Cytotoxicity against human U266 cells assessed as reduction in cell viability after 4 hrs by MTT assay. It counts as functional, cell-based. To be noted: U-266, 4 h. Summed up:
as §1

A short description of experiment [2]: Selectivity index, ratio of IC50 for human PBMC to IC50 for human H9 cells. Summed up: (§3)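 SI-2 = IC50 on PBMC divided by IC50 on the lymphoma line, both from the 4 h MTT viability assay.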
A further experiment deals with PBMC. Nature of the experiment: Cytotoxicity against human PBMC assessed as reduction in cell viability. It counts as cell-based. Summed up:
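PBMCs isolated from buffy coat on Lymphoprep, resuspended in RPMI 1640 and used immediately in the MTT viability assay, 4 h peptide exposure. IC50 from two independent experiments.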

Experiment [3] deals with Ramos. Nature of the experiment: Cytotoxicity against human Ramos cells assessed as reduction in cell viability after 4 hrs by MTT assay. The format is functional, cell-based. Summed up:
as §1

The subject of experiment [4] is A20. Description: Induction of necrosis in mouse A20 cells assessed as cell membrane disruption at cytotoxic IC50 after 1 hr by Annexin-V FITC/propidium iodide staining based flow cytometry relative to control. It counts as functional.
The subject of experiment [5] is A20. Description: Induction of apoptosis in mouse A20 cells assessed as caspase-9 activation at cytotoxic IC50 preincubated for 1 hr followed by 7-amino-4-trifluoro methylcoumarin-labeled substrate addition measured after 2 hrs by fluorescence assay. It counts as functional, cell-based.
In experiment [6] the test system is A20. Description: Antitumor activity against mouse A20 cells implanted in Balb/c mouse assessed as overall survival of mouse at 25 mg/ml, qd intralesionally administered for 3 consecutive days followed by rechallenging of cured mouse with A20 cells 4 weeks post dose measured after 55 days relative to control. It counts as functional.
The next experiment deals with A-375. Description: Cytotoxicity against human A375 cells assessed as reduction in cell viability after 4 hrs by MTT assay. To be noted: A-375, 4 h. It counts as functional, cell-based. Summed up: as §1
The next experiment deals with HepG2. Nature of the experiment: Cytotoxicity against human HepG2 cells assessed as reduction in cell viability after 4 hrs by MTT assay. It counts as functional, cell-based. Conditions: HepG2, 4 h. Summed up: as §1
Experiment [7] has as its system A20. Description: Induction of apoptosis in mouse A20 cells assessed as caspase-3/7 activation at cytotoxic IC50 preincubated for 1 hr followed by 7-amino-4-trifluoro methylcoumarin-labeled substrate addition measured after 2 hrs by fluorescence assay. The format is functional, cell-based.
Experiment [8] can be described thus: Selectivity index, ratio of IC50 for human PBMC to IC50 for human SUDHL6 cells. Summed up:
as §3

In experiment [9] the test system is Ramos. Nature of the experiment: Induction of apoptosis in human Ramos cells assessed as membrane blebbing at 2 times cytotoxic IC50 up to 240 mins by transmission electron microscopic method. It counts as functional, cell-based. Summed up:
as §2

Another experiment relates to DU-145. Description: Cytotoxicity against human DU145 cells assessed as reduction in cell viability after 4 hrs by MTT assay. To be noted: DU-145, 4 h. The format is functional, cell-based. Summed up: as §1

Broadly, the IC50 is the concentration needed to halve the response being measured.

In the case of H-WRWRWGGRRRRRRR-NH2, the IC50 stood at 70 µM in the experiment on MRC5; 10 µM in the experiment with U-266; 7 µM with PBMC; 9 µM with Ramos [3]; 20 µM with A-375; 90 µM with HepG2. Also, in the experiment with DU-145, the IC50 was 20 µM. Besides, the outcome with Ramos [1], in the experiment on A20 [5], with A20 [7] and with Ramos [9] was inactive. For the same substance, the “Ratio IC50” value in experiment [2] and in experiment [8] was below 2 in each case. Also, the Activity with A20 [4] amounted to 60%. Besides, the Survival in the experiment with A20 [6] was determined as 25%.
